ChEMBL document CHEMBL4715687, “A benzoxazole derivative as an inhibitor of anaerobic choline metabolism by human gut microbiota” (RSC Med Chem, 2020)
The source made the active and inactive calls. The rule behind the calls is not given here.

Key:
[1] = Metabolic stability in human intestinal S9 fraction assessed as parent compound remaining at 33 uM incubated for 2 hrs by LC/MS/MS analysis; format: ADME, subcellular, Intestine; conditions: read-out: Stabilty
How it was run: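 Mixed-gender human intestinal S9 (4 mg mL−1 stock) in 100 mM potassium phosphate pH 7.4 with NADPH cofactor, 6 mM MgCl2 and 1 mM EDTA. Compound at 33 μM final, in triplicate, 2 h at 37 °C. No-cofactor negative control. Supernatant diluted and percent intact compound quantified by LC-MS/MS.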

[2] = target: T1, Choline trimethylamine-lyase (Desulfovibrio alaskensis, UniProt Q30W70); experiment: (§1) Inhibition of N-terminal His6-tagged Desulfovibrio desulfuricans G20 CutC encoding 52 residues assessed as reduction in acetaldehyde using choline as substrate in presence of NADH-dependent yeast alcohol dehydrogenase by UV-Vis absorbance based assay
T1 sequence (Q30W70 whole entry): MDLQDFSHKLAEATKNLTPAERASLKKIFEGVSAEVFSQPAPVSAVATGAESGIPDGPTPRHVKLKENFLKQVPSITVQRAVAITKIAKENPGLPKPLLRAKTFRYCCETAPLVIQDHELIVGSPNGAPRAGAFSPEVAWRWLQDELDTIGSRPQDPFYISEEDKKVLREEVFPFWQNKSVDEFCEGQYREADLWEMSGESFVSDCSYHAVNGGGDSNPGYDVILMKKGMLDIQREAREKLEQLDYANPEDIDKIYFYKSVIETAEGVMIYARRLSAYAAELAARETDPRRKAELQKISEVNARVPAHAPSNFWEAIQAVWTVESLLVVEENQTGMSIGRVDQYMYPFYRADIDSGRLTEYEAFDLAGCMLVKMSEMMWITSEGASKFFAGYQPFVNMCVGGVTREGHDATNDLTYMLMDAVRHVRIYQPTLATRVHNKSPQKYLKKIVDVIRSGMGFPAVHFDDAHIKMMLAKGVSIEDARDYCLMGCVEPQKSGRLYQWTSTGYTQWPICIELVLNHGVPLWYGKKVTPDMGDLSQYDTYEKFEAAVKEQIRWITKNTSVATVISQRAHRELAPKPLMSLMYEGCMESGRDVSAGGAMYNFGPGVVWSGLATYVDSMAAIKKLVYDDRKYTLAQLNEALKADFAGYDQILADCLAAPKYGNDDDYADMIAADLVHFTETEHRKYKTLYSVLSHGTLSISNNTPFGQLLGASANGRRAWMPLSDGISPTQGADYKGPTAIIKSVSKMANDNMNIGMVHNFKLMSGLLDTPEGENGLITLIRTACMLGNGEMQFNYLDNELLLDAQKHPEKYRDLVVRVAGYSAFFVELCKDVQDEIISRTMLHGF

[3] = Inhibition of CutC in Escherichia coli MS 200-1 assessed as reduction in d9-TMA formation using d9-choline chloride as substrate incubated for 4 hrs under anaerobic condition by LC-MS-MS analysis
[4] = Inhibition of CutC (unknown origin) in human feces assessed as reduction in TMA production using choline as substrate by LC-MS/MS analysis; format: tissue-based, Bacteria
Saccharomyces cerevisiae = experiment: Effect on alcohol dehydrogenase activity in yeast at 5 to 50 uM in presence of NADH by colorimetric assay; conditions: dose 5-50 µM
Escherichia coli = experiment: Effect on d9-choline uptake in Escherichia coli MS 200-1 at 50 uM incubated for 15 mins by LC-MS/MS analysis; format: functional
Bacteria [5] = experiment: (§2) Binding affinity to CutC (unknown origin) by CM5 sensor chip immobilization based surface plasmon resonance analysis
[6] = as §2; design: species or system Bacteria
[7] = target: T2, Choline trimethylamine-lyase (Desulfovibrio alaskensis) (UniProt Q30W70); experiment: as §1
T2 sequence (whole entry): T1 sequence (Q30W70 whole entry)

Bacteria [8] = experiment: Non-competitive inhibition of CutC (unknown origin) assessed as reduction in Vmax with constant Km using choline as substrate at 5 uM by Lineweaver-Burk plot based Michelis-Menten analysis
How it was run: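 D. desulfuricans G20 CutC (20 μM) activated by CutD (40 μM) with dithionite (150 μM) and SAM (200 μM), anaerobic, in 50 mM potassium phosphate pH 8.0 with 50 mM KCl for 1 h, then diluted 20-fold. Coupled to yeast ADH (0.4 μM) with NADH (200 μM). Choline varied, inhibitor absent or at 5 μM. A340 read every 20 s for 10 min. Kinetics by Michaelis–Menten and Lineweaver–Burk plots, n = 3.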

Bacteria [9] = experiment: Binding affinity to CutD (unknown origin) by CM5 sensor chip immobilization based surface plasmon resonance analysis

| remaining at 2 h, 33 µM [1] [%] | IC50 [2] [µM] | EC50 [3] [µM] | Compound | other results |
| --- | --- | --- | --- | --- |
| > 90 | > 500 | > 1000 | O=C1NCCCCC1NC(=O)N1CCCc2cc(F)ccc21 (stereo unspecified) | – |
| > 90 | 73 | 87 | CC(O)CNC(=O)NC1CCN(Cc2ccccn2)CC1 (stereo unspecified) | – |
| > 90 | 49 | 79 | O=C(NCc1nc(-c2ccccc2)n[nH]1)NC1CCC(O)CC1 (stereo unspecified) | – |
| > 90 | 110 | 175 | Cn1c(N)nc2c(ncn2[C@@H]2O[C@H](CO)[C@@H](O)[C@H]2O)c1=O | – |
| > 90 | 167 | 298 | O=C(Nc1ccc(N2CCOCC2)nc1)NC1CCCCNC1=O (stereo unspecified) | – |
| > 90 | > 500 | > 1000 | Cc1cc(C(=O)NC2CCNCC2)no1 | – |
| > 90 | 212 | 409 | COc1cc(CCNC(=O)NC2CCCCC2CO)ccc1F (stereo unspecified) | – |
| > 90 | > 500 | > 1000 | Cc1ccc(-n2nc(NC3CCN(C(N)=O)CC3)cc2C)cc1 | – |
| > 90 | 85 | 143 | Cc1cccc(NC2CCN(C(=O)Nc3cn[nH]c3)CC2)n1 | – |
| > 90 | > 500 | > 1000 | O=C(CCc1ccccc1OC(F)(F)F)NC1CCCCNC1=O (stereo unspecified) | – |
| > 90 | 199 | 354 | CN1CCC(NC(=O)NCCNc2ccccn2)CC1 | – |
| > 90 | > 500 | > 1000 | O=C(NC1CCCCC1CO)c1cc(F)cc2[nH]cnc12 (stereo unspecified) | – |
| > 90 | 210 | 376 | CC(C)Nc1cccc(C(=O)NCCCN2CCC(O)CC2)c1 | – |
| > 90 | 301 | 488 | O=S(=O)(NCC1CCCC1O)c1ccc2cn[nH]c2c1 (stereo unspecified) | – |
| > 90 | 2.4 | 5.4 | O=C(NC1CC1)C1CCN(Cc2nc3cc(F)ccc3o2)CC1 | EC50 [4]: 38 µM; Activity (Saccharomyces cerevisiae): inactive; Activity (Escherichia coli): inactive; Activity (Bacteria [5]): Dose-dependent effect; Kd [6]: 4.05 µM; inhibition [7]: Dose-dependent effect; inhibition (Bacteria [8]): Active; Activity (Bacteria [9]): Active |

| Compound | remaining at 2 h, 33 µM [1] [%] | IC50 [2] [µM] | EC50 [3] [µM] | other results |
| --- | --- | --- | --- | --- |
| C[N+](C)(C)CC=O [BETAINE ALDEHYDE] | – | 26 | – | – |
| CN1CC=C[C@H](O)C1 | – | – | 11 | EC50 [4]: 83.9 µM |
